# Where two headings read alike, the source gives them in different places.
# Tests used:
# [1] = biological target: T1, αIIbβ3 headpiece (Homo sapiens, UniProt P05106+P08514); test: Size-exclusion chromatography; assay type: biochemical; details: 10 μM drug
# Procedure, shortened: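 Superdex 200 column equilibrated with 10 µM test compound in HEPES-buffered saline containing either 1 mM Mg2+/1 mM Ca2+ or 2 mM Mn2+/0.2 mM Ca2+. αIIbβ3 headpiece (30 µg) pre-incubated 30 min at RT with 60 µM compound in matching buffer, then chromatographed. Hydrodynamic radius taken from elution. Two runs, or one, per compound; controls ≥3.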
# [2] = biological target: αIIbβ3 WT (Homo sapiens, UniProt P05106+P08514); test: MBC319.4 Fab LIBS epitope exposure on αIIbβ3 WT transfectants; assay type: cell-based; details: inhibitors at 100x Kd
# Sequence of αIIbβ3 WT (P08514 32-887 limits assumed): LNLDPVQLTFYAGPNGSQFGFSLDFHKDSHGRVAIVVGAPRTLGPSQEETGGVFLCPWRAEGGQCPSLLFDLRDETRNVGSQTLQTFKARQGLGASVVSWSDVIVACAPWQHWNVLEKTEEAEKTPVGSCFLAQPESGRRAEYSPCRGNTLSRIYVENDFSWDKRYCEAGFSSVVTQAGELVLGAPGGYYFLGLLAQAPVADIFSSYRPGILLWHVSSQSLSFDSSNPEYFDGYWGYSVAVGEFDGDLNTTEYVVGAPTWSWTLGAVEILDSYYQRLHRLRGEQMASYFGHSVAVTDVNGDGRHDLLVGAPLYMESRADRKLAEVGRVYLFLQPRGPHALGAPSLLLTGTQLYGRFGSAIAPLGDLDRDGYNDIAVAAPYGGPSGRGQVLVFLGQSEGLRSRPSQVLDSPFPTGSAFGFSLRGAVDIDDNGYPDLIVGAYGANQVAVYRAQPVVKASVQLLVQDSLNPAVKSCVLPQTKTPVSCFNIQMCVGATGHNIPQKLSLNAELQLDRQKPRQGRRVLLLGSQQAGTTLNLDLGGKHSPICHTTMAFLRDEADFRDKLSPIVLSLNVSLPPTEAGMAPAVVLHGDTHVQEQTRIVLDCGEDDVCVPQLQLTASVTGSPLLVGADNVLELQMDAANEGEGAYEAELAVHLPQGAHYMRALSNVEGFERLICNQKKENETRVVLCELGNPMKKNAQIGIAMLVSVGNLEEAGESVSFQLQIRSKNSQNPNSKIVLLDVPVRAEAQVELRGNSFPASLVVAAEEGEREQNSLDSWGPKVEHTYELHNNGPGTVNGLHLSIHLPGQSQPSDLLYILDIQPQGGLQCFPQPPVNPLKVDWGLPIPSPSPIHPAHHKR
# Sequence of αIIbβ3 WT (P08514 891-1039 partner limits assumed): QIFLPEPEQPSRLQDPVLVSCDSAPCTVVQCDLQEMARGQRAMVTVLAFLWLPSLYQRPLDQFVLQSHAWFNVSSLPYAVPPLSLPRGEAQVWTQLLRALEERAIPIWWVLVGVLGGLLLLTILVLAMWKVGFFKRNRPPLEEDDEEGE
# Sequence of αIIbβ3 WT (P05106 27-788): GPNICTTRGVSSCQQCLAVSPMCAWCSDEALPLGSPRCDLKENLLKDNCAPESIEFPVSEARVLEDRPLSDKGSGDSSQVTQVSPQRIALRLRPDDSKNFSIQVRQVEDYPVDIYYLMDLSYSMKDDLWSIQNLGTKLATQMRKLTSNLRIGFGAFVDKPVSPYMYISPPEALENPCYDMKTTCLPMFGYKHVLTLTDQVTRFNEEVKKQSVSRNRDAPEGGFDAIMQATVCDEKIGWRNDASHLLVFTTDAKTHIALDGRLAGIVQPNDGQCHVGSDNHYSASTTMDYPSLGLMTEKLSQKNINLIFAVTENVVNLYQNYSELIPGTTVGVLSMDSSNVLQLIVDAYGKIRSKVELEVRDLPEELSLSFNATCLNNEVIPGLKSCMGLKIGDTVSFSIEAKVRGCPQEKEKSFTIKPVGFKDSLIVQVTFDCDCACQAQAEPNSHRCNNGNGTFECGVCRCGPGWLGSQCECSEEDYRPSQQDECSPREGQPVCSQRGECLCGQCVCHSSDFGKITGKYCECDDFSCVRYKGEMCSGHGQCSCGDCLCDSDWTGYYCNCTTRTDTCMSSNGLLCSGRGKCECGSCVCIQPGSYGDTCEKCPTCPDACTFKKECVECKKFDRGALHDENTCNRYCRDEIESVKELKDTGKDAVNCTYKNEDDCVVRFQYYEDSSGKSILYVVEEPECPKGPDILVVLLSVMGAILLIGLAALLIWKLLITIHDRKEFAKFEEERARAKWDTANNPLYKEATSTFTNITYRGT
# Procedure, shortened: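 Cells transiently transfected with αIIbβ3 received valproic acid (3 mM final) and glucose (0.4%) at 24 h, and were washed at 48 h in EDTA-containing then plain L-15/0.1% BSA. Cells were incubated with 20 nM Alexa647-MBC319.4 Fab plus inhibitor (Kd from FITC-echistatin competition on WT transfectants) in L15/0.1% BSA, 22°C for 2 h. Read-out was unwashed flow cytometry.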
# [3] = biological target: T1, αIIbβ3 headpiece; details: soaked in Mg2+
# Procedure, shortened: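 Closed αIIbβ3 headpiece–10E5 Fab crystals stabilised in 15% PEG 8000, 0.2 M ammonium sulfate, 0.1 M Tris-HCl pH 8.9, with glycerol raised in 5% steps to 15%. Compound (0.1-1 mM) added in the final 20% glycerol cryo step, with 1 mM MgCl2/1 mM CaCl2 or 2 mM MnCl2/0.2 mM CaCl2. Soaked 4 h, plunge-frozen in liquid N2. Synchrotron diffraction data collected, then structure refinement.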
# [4] = test system: WT αIIbβ3; test: Competition with FITC-echistatin binding to WT αIIbβ3 transfectant in serum; details: 95% serum compared to 0.1% BSA
# [5] = biological target: αIIbβ3 on washed human platelets (Homo sapiens, UniProt P05106+P08514); test: Platelets LIBS exposure assay; assay type: cell-based
# Sequence of αIIbβ3 on washed human platelets (P08514 32-887 limits assumed): as the sequence (P08514 32-887 limits assumed) above
# Sequence of αIIbβ3 on washed human platelets (P08514 891-1039 partner limits assumed): as the sequence (P08514 891-1039 partner limits assumed) above
# Sequence of αIIbβ3 on washed human platelets (P05106 27-788): as the sequence (P05106 27-788) above
# Procedure, shortened: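 Blood from drug-free healthy donors was taken into acid-citrate-dextrose. PRP was spun (140xg, 12 min), given PGE1 at 50 ng/ml, pelleted, washed in citrate-dextrose buffer pH 6.5 and resuspended in Tyrode's pH 7.4 with 1% BSA and 1 mM Ca²⁺/Mg²⁺. […] Read-out was unwashed flow cytometry MFI, over three days with two donors.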
# [6] = test system: clot retraction in human PRP; test: Clot retraction in platelet-rich plasma; assay type: cell-based; details: thrombin
# Procedure, shortened: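 Citrated human PRP pre-incubated 20 min at RT with test compound or buffer (in Tyrode's buffer + 1% BSA) at several concentrations. Glass-tube clot retraction started with thrombin (7.5 U/ml stock) at 37°C and imaged every 15 min. Retraction = 1 − (clot area/whole reaction area). IC50 at 30 and 90 min from a three-parameter inhibitor-response fit. Three runs, PRP from three donors.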
# [7] = test system: αIIbβ3; details: patients with acute coronary syndrome ref Cox et al., 2000; cited from earlier work
# [8] = test system: α5β1; details: ref Li et al., 2017; cited from earlier work
# [9] = 2012, cited from earlier work
# [10] = biological target: αIIbβ3_N305T (Homo sapiens, UniProt P05106+P08514, N331T); test: MBC319.4 Fab LIBS epitope exposure on αIIbβ3_N305T transfectants; assay type: cell-based; details: αIIbβ3 N305T transfectants, inhibitors at 100x Kd
# Sequence of αIIbβ3_N305T (P08514 32-887 limits assumed): as the sequence (P08514 32-887 limits assumed) above
# Sequence of αIIbβ3_N305T (P08514 891-1039 partner limits assumed): as the sequence (P08514 891-1039 partner limits assumed) above
# Sequence of αIIbβ3_N305T (P05106 27-788 N331T): as the sequence (P05106 27-788) above, with N305T counted along it
# Procedure, shortened: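 αIIbβ3_N305T transfectants of α5/αV-knockout Expi293F cells, harvested 48 h post-transfection and EDTA-washed. Incubated with 20 nM Alexa647-labelled MBC319.4 Fab and test compound in L-15 with 0.1% BSA, equilibrated 2 h at 22°C. Fab binding read by flow cytometry without washing, as MFI.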
# [11] = test system: αIIbβ3 WT and αIIbβ3_N305T; assay type: binding; details: Expi293F transfectants, L15 medium with 0.1% BSA
# Procedure, shortened: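 Expi293F cells with α5 and αV knocked out, transiently co-transfected with αIIb plus β3 or β3_N305T; valproic acid (3 mM) and glucose (0.4%) added at 24 h. At 48 h, cells washed with EDTA-containing L-15/0.1% BSA, then plain assay medium. 10^6 cells/ml incubated with FITC-echistatin and varying test compound, 2 h at 22°C; unwashed flow cytometry. Probe Kd from titration against 5 nM AF647-MBC319.4 Fab. Compound Kd from nonlinear least-squares fits with integrin concentration as a parameter, with error propagation.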
# T1 sequence (P08514 32-488 limits assumed): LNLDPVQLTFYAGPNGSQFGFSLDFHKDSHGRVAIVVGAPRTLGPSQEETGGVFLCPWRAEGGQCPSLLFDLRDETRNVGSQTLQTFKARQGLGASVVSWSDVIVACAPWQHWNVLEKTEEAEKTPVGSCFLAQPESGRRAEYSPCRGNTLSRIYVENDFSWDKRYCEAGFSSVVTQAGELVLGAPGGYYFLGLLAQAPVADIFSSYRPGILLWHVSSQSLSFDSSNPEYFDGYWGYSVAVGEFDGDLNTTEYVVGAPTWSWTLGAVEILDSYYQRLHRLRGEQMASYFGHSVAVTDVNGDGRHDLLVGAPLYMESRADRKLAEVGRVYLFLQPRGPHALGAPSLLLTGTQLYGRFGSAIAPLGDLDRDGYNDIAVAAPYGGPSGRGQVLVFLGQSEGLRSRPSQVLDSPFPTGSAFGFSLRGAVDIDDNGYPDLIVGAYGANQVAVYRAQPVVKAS
# T1 sequence (P05106 27-498 limits assumed): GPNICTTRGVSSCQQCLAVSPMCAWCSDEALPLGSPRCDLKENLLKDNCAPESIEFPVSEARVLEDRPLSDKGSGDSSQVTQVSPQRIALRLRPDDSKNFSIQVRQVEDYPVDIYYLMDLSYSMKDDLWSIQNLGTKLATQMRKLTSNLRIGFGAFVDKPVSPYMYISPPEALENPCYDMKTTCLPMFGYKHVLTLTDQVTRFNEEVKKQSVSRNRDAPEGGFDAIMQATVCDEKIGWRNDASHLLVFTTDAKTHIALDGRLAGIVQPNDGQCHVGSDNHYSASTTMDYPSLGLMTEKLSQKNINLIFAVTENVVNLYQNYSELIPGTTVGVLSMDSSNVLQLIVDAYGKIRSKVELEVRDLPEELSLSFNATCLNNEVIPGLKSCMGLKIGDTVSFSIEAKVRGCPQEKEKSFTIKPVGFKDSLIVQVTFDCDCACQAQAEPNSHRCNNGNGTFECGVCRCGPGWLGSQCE
compound,measurement,setting,value
CCCCS(=O)(=O)N[C@@H](Cc1ccc(OCCCCC2CCNCC2)cc1)C(=O)O [tirofiban],effect on αIIbβ3 headpiece opening in gel filtration,[1]; 1 mM Mg2+/1 mM Ca2+,caused the headpiece to elute earlier in gel filtration
same,hydrodynamic radius of αIIbβ3 headpiece,[1]; 2 mM Mn2+/0.2 mM Ca2+,~ 5.36 nm
same,LIBS (MBC319.4) epitope exposure,[2],next strongest
same,effect on structure of closed αIIbβ3 headpiece in crystals,[3],Ser-123 displaced water 1 to coordinate directly to the MIDAS metal ion
same,decrease of affinity in 95% serum,[4],1.8 fold
same,LIBS epitope exposure (integrin extension) on washed platelets,[5]; absence of thrombin,Stronger extension
same,inhibition of clot retraction,[6],effective
CCOC(=O)CCNC(=O)N[C@H]1CCN(c2ccc(C(=N)N)cc2)C1=O [orbofiban],platelet activation markers in treated patients,[7],"increased αIIbβ3 conformational change, antibody-stimulated thromboxane B2 production, and CD63 expression"
fibronectin,higher affinity for the open than the closed conformation,[8],"6,000 fold"
CCOCc1cc(OC)c(-c2ccc(C[C@H](NC(=O)c3c(F)cccc3F)C(=O)O)cc2)c(OC)c1 [firategrast],gadolinium-enhanced lesions,[9]; highest dose ref Miller et al.,significant decrease
same,gadolinium-enhanced lesions,[9]; lowest dose ref Miller et al.,significant increase
same,gadolinium-enhanced lesions,[9]; middle dose ref Miller et al.,lack of effect
NCC(=O)Nc1cncc(-c2nn3c(=O)cc(N4CCNCC4)nc3s2)c1 [RUC-4],LIBS (MBC319.4) epitope exposure,[10],no effect on LIBS epitope expression
same,affinity for activated mutant (β3 N305T) compared with WT αIIbβ3,[11],indistinguishable
same,LIBS (MBC319.4) epitope exposure,[2],no effect on LIBS epitope expression
same,LIBS epitope exposure (integrin extension) on washed platelets,[5]; absence of thrombin,no significant effect
same,LIBS epitope exposure (integrin extension) on washed platelets,[5]; after activation with thrombin 0.5 U/ml,no effect on integrin extension
same,inhibition of clot retraction,[6],effective
